Reference: ChEMBL document CHEMBL3286129, “Optimization of peptidomimetic boronates bearing a P3 bicyclic scaffold as proteasome inhibitors” (Eur J Med Chem, 2014)
Active and inactive are the calls of the source. No cut-off for these calls is given here.

How the values were obtained:
[1] = tested on: PC-3; test: Growth inhibition of human PC3 cells; type: functional
[2] = tested on: NCI-H460; test: Growth inhibition of human NCI-H460 cells; type: functional
[3] = tested on: MCF7; test: Growth inhibition of human MCF7 cells; type: functional
[4] = tested on: MDA-MB-468; test: Growth inhibition of human MDA-MB-468 cells; type: functional
[5] = Cytotoxicity against human leukemia cells assessed as cell growth at 10 uM relative to control; type: functional; settings: read-out: Activity
Procedure, shortened: (§1)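 Single-concentration screen against a panel of human cancer cell lines. Each value is the mean percent growth across the cell lines of that tumour subpanel.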

[6] = Growth inhibition of human HCC2998 cells; type: functional; settings: HCC 2998
[7] = tested on: SK-MEL-5; test: Growth inhibition of human SK-MEL-5 cells; type: functional
[8] = tested on: A549; test: Growth inhibition of human A549/ATCC cells; type: functional
[9] = tested on: NCI-H23; test: Growth inhibition of human NCI-H23 cells; type: functional
[10] = tested on: M14; test: Growth inhibition of human M14 cells; type: functional
[11] = Growth inhibition of human LOXIMVI cells; type: functional; settings: LOX IMVI
[12] = tested on: CCRF-CEM; test: Growth inhibition of human CCRF-CEM cells; type: functional
[13] = tested on: HL-60(TB); test: Growth inhibition of human HL-60(TB) cells; type: functional
[14] = molecular target: T1, Proteasome Macropain subunit MB1 (Homo sapiens, UniProt P28074); test: Inhibition of chymotrypsin-like activity of 20S proteasome in human erythrocytes using Suc-Leu-Leu-Val-Tyr-AMC as substrate by fluorescence assay; settings: read-out: Ki
T1 sequence (P28074 whole entry): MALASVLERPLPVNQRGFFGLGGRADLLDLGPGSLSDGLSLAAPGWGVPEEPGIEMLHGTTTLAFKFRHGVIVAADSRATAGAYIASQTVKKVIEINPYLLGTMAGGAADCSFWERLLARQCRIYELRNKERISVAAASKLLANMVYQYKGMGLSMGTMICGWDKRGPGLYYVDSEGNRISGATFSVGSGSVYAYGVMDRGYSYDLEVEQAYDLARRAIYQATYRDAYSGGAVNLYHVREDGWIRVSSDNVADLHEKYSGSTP

[15] = tested on: NCI-H522; test: Growth inhibition of human NCI-H522 cells; type: functional
[16] = tested on: COLO 205; test: Growth inhibition of human COLO205 cells; type: functional
[17] = Growth inhibition of human RXF393 cells; type: functional
[18] = Growth inhibition of human UACC257 cells; type: functional
[19] = Growth inhibition of human SF295 cells; type: functional; settings: SF-295
[20] = tested on: DU-145; test: Growth inhibition of human DU145 cells; type: functional
[21] = tested on: HCT-116; test: Growth inhibition of human HCT116 cells; type: functional
[22] = tested on: RPMI-8226; test: Growth inhibition of human RPMI8226 cells; type: functional
[23] = tested on: HT-29; test: Growth inhibition of human HT-29 cells; type: functional
[24] = Cytotoxicity against human renal cancer cells assessed as cell growth at 10 uM relative to control; type: functional; settings: Cancer cell lines, read-out: Activity; procedure, shortened: as §1
[25] = tested on: NCI-H322M; test: Growth inhibition of human NCI-H322M cells; type: functional
[26] = Growth inhibition of human HCT15 cells; type: functional
[27] = tested on: SF-268; test: Growth inhibition of human SF268 cells; type: functional
[28] = Growth inhibition of human OVCAR8 cells; type: functional
[29] = Cytotoxicity against human breast cancer cells assessed as cell growth at 10 uM relative to control; type: functional; settings: Cancer cell lines, read-out: Activity; procedure, shortened: as §1
[30] = tested on: MDA-MB-231; test: Growth inhibition of human MDA-MB-231 cells; type: functional
[31] = Growth inhibition of human Hs 578T cells; type: functional
[32] = tested on: SNB-75; test: Growth inhibition of human SNB75 cells; type: functional
[33] = molecular target: Proteasome Macropain subunit (Homo sapiens) (UniProt P49721); test: Inhibition of trypsin-like activity of 20S proteasome in human erythrocytes using Boc-Leu-Arg-Arg-AMC as substrate by fluorescence assay; type: cell-based
Sequence of Proteasome Macropain subunit (Homo sapiens) (P49721 whole entry): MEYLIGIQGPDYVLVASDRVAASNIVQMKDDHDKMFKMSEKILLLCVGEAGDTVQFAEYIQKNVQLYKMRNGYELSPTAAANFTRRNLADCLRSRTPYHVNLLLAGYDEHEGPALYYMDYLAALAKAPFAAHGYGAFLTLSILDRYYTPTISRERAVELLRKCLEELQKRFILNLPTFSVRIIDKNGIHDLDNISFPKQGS
Procedure, shortened: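 Human 20S proteasome 0.0025 mg/mL at 30 °C in 50 mM Tris pH 7.4, 50 mM NaCl, 0.5 mM EDTA, 0.03% SDS, 7.5% DMSO. Varied inhibitor concentrations; AMC release monitored continuously for 10 min, ex 380/em 460 nm. Ki derived from progress-curve IC50 fit.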

[34] = Growth inhibition of human BT549 cells; type: functional
[35] = tested on: SNB-19; test: Growth inhibition of human SNB19 cells; type: functional
[36] = tested on: 786-0; test: Growth inhibition of human 786-0 cells; type: functional
[37] = read-out: LC50 (the source's name)

## CC(C)C[C@H](NC(=O)Cn1ccc2ccc(Br)cc2c1=O)B(O)O
[1]
  GI50: 6.31 µM
  TGI: > 100 µM
[1]; [37]
  CC50: > 100 µM
[2]
  GI50: 5.58 µM
  LC50: > 100 µM
  TGI: 36.8 µM
[3]
  GI50: 0.42 µM
  TGI: > 100 µM
[3]; [37]
  CC50: > 100 µM
[4]
  GI50: 0.3 µM
  TGI: 1.1 µM
[4]; [37]
  CC50: > 100 µM
[5]
  growth at 10 µM: 0.57%
[6]
  GI50: 2.46 µM
  LC50: 31.4 µM
  TGI: 6.37 µM
[7]
  GI50: 0.8 µM
  LC50 (concentration killing 50% of cells): 7.88 µM
  TGI: 2.65 µM
[8]
  GI50: 4.58 µM
  TGI: > 100 µM
[8]; [37]
  CC50: > 100 µM
[9]
  GI50: 5.05 µM
  TGI: > 100 µM
[9]; [37]
  CC50: > 100 µM
[10]
  GI50: 1.25 µM
  LC50 (concentration killing 50% of cells): > 100 µM
  TGI: 6.73 µM
[11]
  GI50: 0.43 µM
  TGI: 1.85 µM
[11]; [37]
  CC50: 7.21 µM
[12]
  GI50: 0.44 µM
  TGI: > 100 µM
[12]; [37]
  CC50: > 100 µM
[13]
  GI50: 0.38 µM
  TGI: 5.34 µM
[13]; [37]
  CC50: > 100 µM
[14]
  Ki: 0.053 µM
[15]
  GI50: 0.59 µM
  LC50: 9.06 µM
  TGI: 2.54 µM
[16]
  GI50: 2.83 µM
  TGI: > 100 µM
[16]; [37]
  CC50: > 100 µM
[17]; RXF 393
  GI50: 0.43 µM
  TGI: 1.77 µM
[17]; RXF 393, read-out: LC50 (the source's name)
  CC50: 5.99 µM
[18]; UACC-257
  GI50: 0.94 µM
  TGI: 4.51 µM
[18]; UACC-257, read-out: LC50 (the source's name)
  CC50: > 100 µM
[19]
  GI50: 2.03 µM
  LC50: 86.4 µM
  TGI: 15.9 µM
[20]
  GI50: 6.05 µM
  TGI: > 100 µM
[20]; [37]
  CC50: > 100 µM
[21]
  GI50: 0.6 µM
  LC50: 95.8 µM
  TGI: 3.57 µM
[22]
  GI50: 0.32 µM
  TGI: > 100 µM
[22]; [37]
  CC50: > 100 µM
[23]
  GI50: 0.73 µM
  LC50: > 100 µM
  TGI: 5.52 µM
[24]
  growth at 10 µM: -8.89%
[25]
  GI50: > 100 µM
  TGI: > 100 µM
[25]; [37]
  CC50: > 100 µM
[26]; HCT-15
  GI50: 3.04 µM
  TGI: > 100 µM
[26]; HCT-15, read-out: LC50 (the source's name)
  CC50: > 100 µM
[27]
  GI50: 3.76 µM
  LC50: > 100 µM
  TGI: 31.9 µM
[28]; OVCAR-8
  GI50: 3.53 µM
  TGI: > 100 µM
[28]; OVCAR-8, read-out: LC50 (the source's name)
  CC50: > 100 µM
[29]
  growth at 10 µM: 2.23%
[30]
  GI50: 3.18 µM
  TGI: 19.8 µM
[30]; [37]
  CC50: > 100 µM
[31]
  GI50: 2.94 µM
  TGI: 75.1 µM
[31]; [37]
  CC50: > 100 µM
[32]
  GI50: 2.13 µM
  LC50: 63.3 µM
  TGI: 9.09 µM
[33]
  inhibition: inactive
[34]; BT-549
  GI50: 0.44 µM
  TGI: 2.65 µM
[34]; BT-549, read-out: LC50 (the source's name)
  CC50: > 100 µM
[35]
  GI50: 3.86 µM
  TGI: > 100 µM
[35]; [37]
  CC50: > 100 µM
[36]
  GI50: 4.06 µM
  TGI: > 100 µM
[36]; [37]
  CC50: > 100 µM
